According to ChEMBL document CHEMBL4364306, “Structure-activity relationships of thiazole and benzothiazole derivatives as selective cannabinoid CB2 agonists with in vivo anti-inflammatory properties” (Eur J Med Chem, 2019):
Active and inactive are the calls of the source. The rule behind the calls is not given here.

What was measured:
Homo sapiens = organism: Homo sapiens; assay: Selectivity index, ratio of Ki for recombinant human CB1R expressed in HEK293 cell membranes to Ki for recombinant human CB2R expressed in HEK293 cell membranes; assay type: cell-based
Cannabinoid receptor 2 [1] = biological target: T1, Cannabinoid receptor 2 (Homo sapiens, UniProt P34972); assay: Agonist activity at N-terminal Flag epitope tagged CB2 (unknown origin) expressed in HTLA cells assessed as increase of beta-arrestin recruitment by Tango assay; assay type: cell-based
How it was run: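 β-arrestin Tango assay: HTLA cells transfected overnight with GPCR tango constructs, plated at 15,000 cells/well in DMEM with 1% dFBS, recovered ≥6 h. Drugs in Tango buffer (20 mM HEPES, 1x HBSS, pH 7.40) added overnight, full concentration-response (maximum 30 µM). BrightGlo reagent, 20 min room temperature in dark, luminescence read.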

Cannabinoid receptor 2 [2] = biological target: T1, Cannabinoid receptor 2; assay: Antagonist activity at N-terminal Flag epitope tagged CB2 (unknown origin) expressed in HTLA cells assessed as decrease in CP55940-induced beta-arrestin recruitment pretreated with non-selective cannabinoid receptor agonist CP55940 for 30 mins and measured after 20 mins by Tango assay; assay type: cell-based
Cannabinoid receptor 1 [3] = biological target: T2, Cannabinoid receptor 1 (Homo sapiens, UniProt P21554); assay: Agonist activity at N-terminal Flag epitope tagged CB1 (unknown origin) expressed in HTLA cells assessed as increase of beta-arrestin recruitment by Tango assay; assay type: cell-based
How it was run: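 HTLA cells transfected overnight with GPCR Tango constructs, plated at 15,000 cells/well in DMEM with 1% dFBS and allowed to recover at least 6 h. Compounds in Tango buffer (20 mM HEPES, 1x HBSS, pH 7.40) added overnight, full concentration-response up to 30 µM against CP-55,940 as reference agonist. BrightGlo reagent added for 20 min at room temperature in the dark, then luminescence read.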

Cannabinoid receptor 1 [4] = biological target: T2, Cannabinoid receptor 1; assay: Antagonist activity at N-terminal Flag epitope tagged CB1 (unknown origin) expressed in HTLA cells assessed as decrease in CP55940-induced beta-arrestin recruitment pretreated with non-selective cannabinoid receptor agonist CP55940 for 30 mins and measured after 20 mins by Tango assay; assay type: cell-based
Cannabinoid receptor 2 [5] = biological target: T1, Cannabinoid receptor 2; assay: Agonist activity at recombinant human CB2R expressed in CHOK1 cells assessed as inhibition of NKH477-stimulated intracellular cAMP levels after 30 mins by chemiluminescent detection based cAMP Hunter assay; assay type: functional, cell-based
How it was run: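 CHO-K1 cells overexpressing human CB2R, plated 30,000 cells/well, overnight 37 °C, 5% CO2. Compound dose-responses incubated 30 min at 37 °C with NKH-477 (25 µM) to stimulate adenylate cyclase. Enzyme fragment complementation chemiluminescence read. Normalised to NKH-477 alone as 100%; mean ± SEM of three independent experiments in triplicate.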

Mus musculus [6] = assay: Anti-colitis activity in Swiss albino mouse model of DSS-induced acute colitis assessed as disease activity index at 10 mg/kg, ip administrated for 7 days (reference value: 7.143 +/- 1.29); assay type: functional
Mus musculus [7] = assay: Anti-colitis activity in Swiss albino mouse model of DSS-induced acute colitis assessed as colon length at 10 mg/kg, ip administrated for 7 days (reference value: 7.314 +/- 0.1143 cm); assay type: functional
Mus musculus [8] = assay: Anti-colitis activity in Swiss albino mouse model of DSS-induced acute colitis assessed as reduction in DSS-induced ulceration in distal part of colon at 10 mg/kg, ip administrated for 7 days by H and E staining based light microscopic method; assay type: functional, organism-based
How it was run: (§1)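 DSS colitis (3% DSS, 7 days) in male Swiss albino mice with daily ip 10 mg/kg in 4% DMSO/2% tween/saline. Distal colon fixed in 10% formol saline 24 h, paraffin-embedded, 4 µm sections, H&E, light microscopy scored for epithelial ulceration/desquamation, mucosal and submucosal infiltration, submucosal oedema, haemorrhage, lymphoid hyperplasia.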

Mus musculus [9] = assay: Anti-colitis activity in Swiss albino mouse model of DSS-induced acute colitis assessed as reduction in DSS-induced desquamation in lining of mucosal epithelium in colon tissue at 10 mg/kg, ip administrated for 7 days by H and E staining based light microscopic method; assay type: functional, organism-based; how it was run: as §1
Mus musculus [10] = assay: Anti-colitis activity in Swiss albino mouse model of DSS-induced acute colitis assessed as reduction in DSS-induced oedema in colon at 10 mg/kg, ip administrated for 7 days by H and E staining based light microscopic method; assay type: functional, organism-based; how it was run: as §1
Mus musculus [11] = assay: Anti-colitis activity in Swiss albino mouse model of DSS-induced acute colitis assessed as reduction in DSS-induced lymphoid hyperplasia in the sub-musoca in colon at 10 mg/kg, ip administrated for 7 days by H and E staining based light microscopic method; assay type: functional, organism-based; how it was run: as §1
Mus musculus [12] = assay: Anti-colitis activity in Swiss albino mouse model of DSS-induced acute colitis assessed as reduction in DSS-induced haemorrhage in colon at 10 mg/kg, ip administrated for 7 days by H and E staining based light microscopic method; assay type: functional, organism-based; how it was run: as §1
Mus musculus [13] = assay: Anti-colitis activity in Swiss albino mouse model of DSS-induced acute colitis assessed as reduction in DSS-induced inflammatory cells infiltration in the submucosa in colon at 10 mg/kg, ip administrated for 7 days by H and E staining based light microscopic method; assay type: functional, organism-based; how it was run: as §1
Mus musculus [14] = assay: Anti-inflammatory activity in Swiss albino mouse model of DSS-induced acute colitis as TNFalpha level in colon tissue at 10 mg/kg, ip administrated for 7 days by ELISA (reference value: 102.4 +/- 5.043 pg/mg); assay type: functional
Mus musculus [15] = assay: Anti-inflammatory activity in Swiss albino mouse model of DSS-induced acute colitis as IL1beta level in colon tissue at 10 mg/kg, ip administrated for 7 days by ELISA (reference value: 140.9 +/- 8.551 pg/mg); assay type: functional
Cannabinoid receptor 1 [16] = biological target: T2, Cannabinoid receptor 1; assay: Displacement of [3H]CP55940 from recombinant human CB1R expressed in HEK293 cell membranes at 10 uM incubated for 90 mins relative to control
Cannabinoid receptor 2 [17] = biological target: T1, Cannabinoid receptor 2; assay: Displacement of [3H]CP55940 from recombinant human CB2R expressed in HEK293 cell membranes at 10 uM incubated for 90 mins relative to control

T1 sequence (P34972 whole entry): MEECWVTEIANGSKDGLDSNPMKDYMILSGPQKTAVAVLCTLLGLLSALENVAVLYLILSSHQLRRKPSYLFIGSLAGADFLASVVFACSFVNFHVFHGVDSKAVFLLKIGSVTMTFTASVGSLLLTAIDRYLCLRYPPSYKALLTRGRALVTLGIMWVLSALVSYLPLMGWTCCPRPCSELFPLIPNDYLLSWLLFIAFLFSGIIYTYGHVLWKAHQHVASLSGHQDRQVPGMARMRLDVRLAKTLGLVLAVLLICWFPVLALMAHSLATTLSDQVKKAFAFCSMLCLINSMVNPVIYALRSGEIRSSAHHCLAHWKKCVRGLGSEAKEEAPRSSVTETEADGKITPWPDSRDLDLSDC
T2 sequence (P21554 whole entry): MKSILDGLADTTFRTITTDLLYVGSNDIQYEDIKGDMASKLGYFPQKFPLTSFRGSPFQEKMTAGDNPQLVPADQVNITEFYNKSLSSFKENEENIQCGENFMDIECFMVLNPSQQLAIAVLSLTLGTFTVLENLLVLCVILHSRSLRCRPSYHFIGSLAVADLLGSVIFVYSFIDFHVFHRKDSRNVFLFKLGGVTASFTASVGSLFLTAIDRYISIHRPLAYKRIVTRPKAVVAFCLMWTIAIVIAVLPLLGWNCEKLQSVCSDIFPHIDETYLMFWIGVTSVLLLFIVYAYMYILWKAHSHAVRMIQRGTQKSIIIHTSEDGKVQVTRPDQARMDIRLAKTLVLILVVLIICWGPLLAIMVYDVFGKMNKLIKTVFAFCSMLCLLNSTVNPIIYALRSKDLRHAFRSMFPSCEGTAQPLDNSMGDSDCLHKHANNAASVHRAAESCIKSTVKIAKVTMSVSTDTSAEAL

## CCCCCn1/c(=N/C(=O)c2cccc(C(F)(F)F)c2)sc2ccccc21
Homo sapiens
  Ratio Ki: 429
Cannabinoid receptor 2 [1]
  EC50: 129 nM
Cannabinoid receptor 2 [2]
  EC50: > 30000 nM
Cannabinoid receptor 1 [3]
  EC50: > 30000 nM
Cannabinoid receptor 1 [4]
  EC50: > 30000 nM
Cannabinoid receptor 2 [5]
  EC50: 306 nM
Mus musculus [6]
  Activity_index: 3.286
Mus musculus [7]
  Activity: 6.729 cm
Mus musculus [8]
  Activity: Active
Mus musculus [9]
  Activity: Active
Mus musculus [10]
  Activity: Active
Mus musculus [11]
  Activity: Active
Mus musculus [12]
  Activity: Active
Mus musculus [13]
  Activity: inactive
Mus musculus [14]
  Activity: 58.71 pg/mg
Mus musculus [15]
  Activity: 102.4 pg/mg
Cannabinoid receptor 1 [16]
  Activity: Active
Cannabinoid receptor 2 [17]
  Activity: Active
